Data from ChEMBL document CHEMBL1143103, “2-Hydroxyphenacyl azoles and related azolium derivatives as antifungal agents” (Bioorg Med Chem Lett, 2008).
Values after ≈ are worked out from the molar mass of the structure shown.

Assays:
Candida albicans = test: Antifungal activity against Candida albicans PTCC 5027 after 24 to 48 hrs by agar dilution method; assay type: functional
Summary of the method: (§1)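 Agar dilution on Sabouraud Dextrose Agar. Plates prepared in triplicate and incubated at 30 °C: yeasts about 24–48 h, moulds about 72 h, dermatophytes about 168 h. MIC taken as the lowest concentration with no growth, in µg/mL. Footnote states duplicate determinations.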

Saccharomyces cerevisiae = test: Antifungal activity against Saccharomyces cerevisiae PTCC 5177 after 24 to 48 hrs by agar dilution method; assay type: functional; summary of the method: as §1
Aspergillus niger = test: Antifungal activity against Aspergillus niger PTCC 5012 after 72 hrs by agar dilution method; assay type: functional; summary of the method: as §1
Microsporum = test: Antifungal activity against Microsporum gypseum PTCC 5070 after 168 hrs by agar dilution method; assay type: functional; summary of the method: as §1
[1] = Cytotoxicity against mouse NIH/3T3 cells after 72 hrs by MTT colorimetric assay; assay type: cell-based; settings: NIH3T3, 72 h
Summary of the method: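 NIH/3T3 cells in exponential growth were trypsinized and seeded at 5 × 10^4 cells/mL in complete medium. Serial dilutions were added, each in triplicate, with untreated cells as the viability control. After 72 h incubation, MTT (5 mg/mL solution) was added for 1 h. Medium was replaced with DMSO and absorbance read at 492 nm. IC50 was taken from dose-response curves against control; mean ± SD of triplicates.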

Q: With O=C(Cn1ccnc1)c1ccc(Cl)cc1O as the molecule, how does the MIC (Candida albicans) read?
A: 64 µg/mL (≈ 270 µM)

Q: What about the MIC (Saccharomyces cerevisiae) of the same molecule?
A: 0.25 µg/mL (≈ 1.06 µM)

Q: And the MIC (Aspergillus niger)?
A: 64 µg/mL (≈ 270 µM)

Q: What about the MIC (Microsporum) of the same molecule?
A: 32 µg/mL (≈ 135 µM)

Q: With COc1ccc(C(=O)Cn2ccnc2)c(O)c1 as the molecule, how does the MIC (Candida albicans) read?
A: 8 µg/mL (≈ 34.4 µM)

Q: What about the MIC (Saccharomyces cerevisiae) of the same molecule?
A: 0.25 µg/mL (≈ 1.08 µM)

Q: What about the IC50 [1] of the same molecule?
A: 221 µg/mL (≈ 952 µM)

Q: What about the MIC (Aspergillus niger) of the same molecule?
A: 16 µg/mL (≈ 68.9 µM)

Q: What about the MIC (Microsporum) of the same molecule?
A: 8 µg/mL (≈ 34.4 µM)

Q: Which MIC (Candida albicans) does the source give for O=C(Cn1cncn1)c1ccccc1O here?
A: 64 µg/mL (≈ 315 µM)

Q: What about the MIC (Saccharomyces cerevisiae) of the same molecule?
A: 64 µg/mL (≈ 315 µM)

Q: What about the MIC (Aspergillus niger) of the same molecule?
A: 32 µg/mL (≈ 157 µM)

Q: And the MIC (Microsporum)?
A: 64 µg/mL (≈ 315 µM)

Q: For O=C(Cn1cncn1)c1ccc(Cl)cc1O, which MIC (Candida albicans) is on record?
A: 32 µg/mL (≈ 135 µM)

Q: What about the MIC (Saccharomyces cerevisiae) of the same molecule?
A: 64 µg/mL (≈ 269 µM)

Q: What about the MIC (Aspergillus niger) of the same molecule?
A: 16 µg/mL (≈ 67.3 µM)

Q: And the MIC (Microsporum)?
A: 16 µg/mL (≈ 67.3 µM)

Q: Which MIC (Candida albicans) does the source give for COc1ccc(C(=O)Cn2cncn2)c(O)c1 here?
A: 8 µg/mL (≈ 34.3 µM)

Q: And the MIC (Saccharomyces cerevisiae)?
A: 8 µg/mL (≈ 34.3 µM)

Q: And the IC50 [1]?
A: 222 µg/mL (≈ 952 µM)

Q: What about the MIC (Aspergillus niger) of the same molecule?
A: 32 µg/mL (≈ 137 µM)

Q: What about the MIC (Microsporum) of the same molecule?
A: 16 µg/mL (≈ 68.6 µM)

Q: With COc1ccc(C(=O)Cn2c[n+](N)cn2)c(O)c1.[Br-] as the molecule, how does the MIC (Candida albicans) read?
A: 2 µg/mL

Q: And the MIC (Saccharomyces cerevisiae)?
A: 4 µg/mL

Q: What about the IC50 [1] of the same molecule?
A: 254 µg/mL

Q: What about the MIC (Aspergillus niger) of the same molecule?
A: 16 µg/mL

Q: And the MIC (Microsporum)?
A: 8 µg/mL

Q: With O=C(Cn1c[n+](CC(=O)c2ccc(Cl)cc2O)cn1)c1ccc(Cl)cc1O.[Br-] as the molecule, how does the MIC (Candida albicans) read?
A: 32 µg/mL

Q: And the MIC (Saccharomyces cerevisiae)?
A: 8 µg/mL

Q: What about the MIC (Aspergillus niger) of the same molecule?
A: 64 µg/mL

Q: And the MIC (Microsporum)?
A: 32 µg/mL

Q: Which results are given for O=C(Cn1cnnc1)c1ccc(Cl)cc1O?
A: MIC (Candida albicans): 16 µg/mL (≈ 67.3 µM); MIC (Saccharomyces cerevisiae): 16 µg/mL (≈ 67.3 µM); MIC (Aspergillus niger): 32 µg/mL (≈ 135 µM); MIC (Microsporum): 64 µg/mL (≈ 269 µM)

Q: For N[n+]1cnn(CC(=O)c2ccccc2O)c1.[Br-], which MIC (Candida albicans) is on record?
A: 64 µg/mL

Q: What about the MIC (Saccharomyces cerevisiae) of the same molecule?
A: 32 µg/mL

Q: And the MIC (Aspergillus niger)?
A: 32 µg/mL

Q: What about the MIC (Microsporum) of the same molecule?
A: 32 µg/mL

Q: For O/N=C(\Cn1ccnc1)c1ccccc1O, which MIC (Candida albicans) is on record?
A: 32 µg/mL (≈ 147 µM)

Q: What about the MIC (Saccharomyces cerevisiae) of the same molecule?
A: 32 µg/mL (≈ 147 µM)

Q: What about the MIC (Aspergillus niger) of the same molecule?
A: 64 µg/mL (≈ 295 µM)

Q: What about the MIC (Microsporum) of the same molecule?
A: 64 µg/mL (≈ 295 µM)

Q: For O=C(Cn1ccnc1)c1ccccc1O, which MIC (Candida albicans) is on record?
A: 64 µg/mL (≈ 316 µM)

Q: And the MIC (Saccharomyces cerevisiae)?
A: 64 µg/mL (≈ 316 µM)

Q: What about the MIC (Aspergillus niger) of the same molecule?
A: 64 µg/mL (≈ 316 µM)

Q: What about the MIC (Microsporum) of the same molecule?
A: 64 µg/mL (≈ 316 µM)

Q: Which results are given for O=C(Cn1c[n+](CC(=O)c2ccccc2O)cn1)c1ccccc1O.[Br-]?
A: MIC (Candida albicans): 16 µg/mL; MIC (Saccharomyces cerevisiae): 1 µg/mL; IC50 [1]: 47 µg/mL; MIC (Aspergillus niger): 32 µg/mL; MIC (Microsporum): 16 µg/mL

Q: Which MIC (Candida albicans) does the source give for N[n+]1cnn(CC(=O)c2ccc(Cl)cc2O)c1.[Br-] here?
A: 4 µg/mL

Q: What about the MIC (Saccharomyces cerevisiae) of the same molecule?
A: 0.25 µg/mL

Q: What about the IC50 [1] of the same molecule?
A: 370 µg/mL

Q: What about the MIC (Aspergillus niger) of the same molecule?
A: 32 µg/mL

Q: And the MIC (Microsporum)?
A: 16 µg/mL

Q: Which MIC (Candida albicans) does the source give for O=C(Cn1cnnc1)c1ccccc1O here?
A: 32 µg/mL (≈ 157 µM)

Q: What about the MIC (Saccharomyces cerevisiae) of the same molecule?
A: 16 µg/mL (≈ 78.7 µM)

Q: What about the MIC (Aspergillus niger) of the same molecule?
A: 16 µg/mL (≈ 78.7 µM)

Q: And the MIC (Microsporum)?
A: 16 µg/mL (≈ 78.7 µM)

Q: Which results are given for COc1ccc(C(=O)Cn2c[n+](CC(=O)c3ccc(OC)cc3O)cn2)c(O)c1.[Br-]?
A: MIC (Candida albicans): 8 µg/mL; MIC (Saccharomyces cerevisiae): 4 µg/mL; IC50 [1]: 98 µg/mL; MIC (Aspergillus niger): 16 µg/mL; MIC (Microsporum): 16 µg/mL

Q: Which MIC (Candida albicans) does the source give for OC(Cn1cncn1)(Cn1cncn1)c1ccc(F)cc1F [FLUCONAZOLE] here?
A: 8 µg/mL (≈ 26.1 µM)

Q: And the MIC (Saccharomyces cerevisiae)?
A: 32 µg/mL (≈ 104 µM)

Q: And the IC50 [1]?
A: 387 µg/mL (≈ 1260 µM)

Q: What about the MIC (Aspergillus niger) of the same molecule?
A: 32 µg/mL (≈ 104 µM)

Q: And the MIC (Microsporum)?
A: 32 µg/mL (≈ 104 µM)

Q: For Clc1ccc(COC(Cn2ccnc2)c2ccc(Cl)cc2Cl)c(Cl)c1 (stereo not given) [MICONAZOLE], which MIC (Candida albicans) is on record?
A: 1 µg/mL (≈ 2.4 µM)

Q: What about the MIC (Saccharomyces cerevisiae) of the same molecule?
A: 1 µg/mL (≈ 2.4 µM)

Q: What about the MIC (Aspergillus niger) of the same molecule?
A: 2 µg/mL (≈ 4.81 µM)

Q: And the MIC (Microsporum)?
A: 8 µg/mL (≈ 19.2 µM)
